Data as given in ChEMBL document CHEMBL1154089, “Novel N-(3-carboxyl-9-benzyl-beta-carboline-1-yl)ethylamino acids: synthesis, anti-tumor evaluation, intercalating determination, 3D QSAR analysis and docking investigation” (Eur J Med Chem, 2009).
Calls of active or inactive are those of the source. No cut-off for these calls is given here.

Experiments:
[1] = system: CCRF S-180; assay: Antitumor activity against mouse S180 cells xenografted in ICR mouse assessed as decrease in tumor weight at 89 umol/kg, ip administered 24 hrs after tumor implantation once daily for 7 consecutive days measured after 24 hrs last post dose; format: functional
In short: (§1)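 Male ICR mice, 10–12 weeks old. Solid tumors from 1 × 10^7 viable S180 ascites cells in 0.2 ml 0.9% saline, injected s.c. at the right armpit. Random allocation at 24 h, 12 per group. Dosed i.p. daily in 0.2 ml 0.9% saline for 7 days. Saline-only negative control; cytarabine 89 µmol/kg positive control. Tumors excised and weighed 24 h after the last dose. ANOVA used for statistics.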

[2] = system: Mus musculus; assay: Toxicity in ICR mouse assessed as heart necropsy at > 500 mg/kg, ip after 7 days; format: organism-based; parameters: dose 500 mg/kg, route intraperitoneal; settings: in vivo, 168 h
In short: (§2)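 Mice fasted overnight with free access to water, then given a single i.p. injection of 150, 300 or 500 mg/kg in 0.2 ml of 0.9% saline. Groups of 12 (six male, six female). Animals were watched continuously for up to 7 days for abnormal behaviour (tremor, twitch, jumping, tetanus, supination) or death. They were sacrificed on day 7, and heart, liver and kidneys were checked macroscopically. LD50 was estimated graphically.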

[3] = system: CCRF S-180; assay: Antitumor activity against mouse S180 cells xenografted in ICR mouse assessed as inhibition of tumor growth at 0.89 umol/kg, ip administered 24 hrs after tumor implantation once daily for 7 consecutive days measured after 24 hrs last post dose; format: functional; settings: CCRF S-180, ip
In short: (§3)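 S180 solid tumors in male ICR mice (10–12 weeks), 1 × 10^7 cells s.c. at the right armpit. Mice randomized at 24 h, n = 12 per group, and dosed i.p. daily in 0.2 ml 0.9% saline for 7 days. Tumors weighed 24 h after the final dose. Inhibition (%) = [(A − B)/A] × 100, where A is the mean tumor weight of saline controls and B is the mean of the treated group.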

[4] = system: Mus musculus; assay: Toxicity in ICR mouse assessed as jumping at > 500 mg/kg, ip after 7 days; format: organism-based; parameters: dose 500 mg/kg, route intraperitoneal; settings: in vivo, 168 h; in short: as §2
[5] = system: CCRF S-180; assay: Antitumor activity against mouse S180 cells xenografted in ICR mouse assessed as decrease in tumor weight at 0.89 umol/kg, ip administered 24 hrs after tumor implantation once daily for 7 consecutive days measured after 24 hrs last post dose; format: functional; in short: as §1
[6] = system: Mus musculus; assay: Toxicity in ICR mouse assessed as supination at > 500 mg/kg, ip after 7 days; format: organism-based; parameters: dose 500 mg/kg, route intraperitoneal; settings: in vivo, 168 h; in short: as §2
[7] = system: Mus musculus; assay: Toxicity in ICR mouse assessed as kidneys necropsy at > 500 mg/kg, ip after 7 days; format: organism-based, Kidney; parameters: dose 500 mg/kg, route intraperitoneal; settings: in vivo, 168 h; in short: as §2
[8] = system: CCRF S-180; assay: Antitumor activity against mouse S180 cells xenografted in ICR mouse assessed as inhibition of tumor growth at > 89 umol/kg, ip administered 24 hrs after tumor implantation once daily for 7 consecutive days measured after 24 hrs last post dose; format: functional, organism-based
[9] = system: CCRF S-180; assay: Antitumor activity against mouse S180 cells xenografted in ICR mouse assessed as inhibition of tumor growth at 89 umol/kg, ip administered 24 hrs after tumor implantation once daily for 7 consecutive days measured after 24 hrs last post dose; format: functional; settings: CCRF S-180, ip; in short: as §3
[10] = system: Mus musculus; assay: Toxicity in ICR mouse assessed as liver necropsy at > 500 mg/kg, ip after 7 days; format: organism-based; parameters: dose 500 mg/kg, route intraperitoneal; settings: in vivo, 168 h; in short: as §2
[11] = system: CCRF S-180; assay: Antitumor activity against mouse S180 cells xenografted in ICR mouse assessed as decrease in tumor weight at 0.0089 umol/kg, ip administered 24 hrs after tumor implantation once daily for 7 consecutive days measured after 24 hrs last post dose; format: functional; in short: as §1
[12] = system: Mus musculus; assay: Toxicity in ICR mouse assessed as tetanus at > 500 mg/kg, ip after 7 days; format: organism-based; parameters: dose 500 mg/kg, route intraperitoneal; settings: in vivo, 168 h; in short: as §2
[13] = system: Mus musculus; assay: Toxicity in ICR mouse assessed as death at > 500 mg/kg, ip after 7 days; format: organism-based; parameters: dose 500 mg/kg, route intraperitoneal; settings: in vivo, 168 h; in short: as §2
[14] = system: HL-60; assay: Cytotoxicity against human HL60 cells after 48 hrs by MTT assay; format: functional, cell-based; settings: HL-60, 48 h
In short: (§4)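 Cells grown in DMEM or RPMI-1640 with 10% FBS plus penicillin/streptomycin. Seeded at 5 × 10^4 cells/ml and given 4 h at 37 °C in 5% CO2 before the medium was replaced with compound (0.1–400 µM, DMSO vehicle; vehicle control 1% DMSO). After 48 h, MTT added (final 0.5 mg/ml) for 4 h. Formazan dissolved in DMSO and read at 570 nm. IC50 is the concentration giving 50% growth inhibition.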

[15] = Cytotoxicity against human MES-SA cells after 48 hrs by MTT assay; format: functional, cell-based; in short: as §4
[16] = system: Mus musculus; assay: Toxicity in ICR mouse assessed as twitch at > 500 mg/kg, ip after 7 days; format: organism-based; parameters: dose 500 mg/kg, route intraperitoneal; settings: in vivo, 168 h; in short: as §2
[17] = Cytotoxicity against human H1299 cells after 48 hrs by MTT assay; format: functional, cell-based; settings: NCI-H1299, 48 h; in short: as §4
[18] = system: HeLa; assay: Cytotoxicity against human HeLa cells after 48 hrs by MTT assay; format: functional, cell-based; in short: as §4
[19] = system: Mus musculus; assay: Toxicity in ICR mouse assessed as tremor at > 500 mg/kg, ip after 7 days; format: organism-based; parameters: dose 500 mg/kg, route intraperitoneal; settings: in vivo, 168 h; in short: as §2
[20] = system: Mus musculus; assay: Toxicity in mouse S180 cells xenografted in ICR mouse assessed as spleen index at 89 umol/kg, ip administered 24 hrs after tumor implantation once daily for 7 consecutive days measured after 24 hrs last post dose; format: organism-based, CCRF S-180; settings: in vivo
In short: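 S180-bearing male ICR mice (n = 12) received 89 µmol/kg i.p. daily in 0.2 ml saline for 7 days. Killed under ether 24 h after the last dose; spleens excised and weighed. Spleen index given as mean ± SD, […] body weight.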

[21] = system: CCRF S-180; assay: Antitumor activity against mouse S180 cells xenografted in ICR mouse assessed as inhibition of tumor growth at 0.0089 umol/kg, ip administered 24 hrs after tumor implantation once daily for 7 consecutive days measured after 24 hrs last post dose; format: functional; settings: CCRF S-180, ip; in short: as §3
[22] = system: HepG2; assay: Cytotoxicity against human HepG2 cells after 48 hrs by MTT assay; format: functional, cell-based; settings: HepG2, 48 h; in short: as §4
[23] = system: Mus musculus; assay: Toxicity in mouse S180 cells xenografted in ICR mouse assessed as increase in body weight at 89 umol/kg, ip administered 24 hrs after tumor implantation once daily for 7 consecutive days measured after 24 hrs last post dose; format: organism-based, CCRF S-180; settings: in vivo
In short: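 S180-bearing male ICR mice, n = 12 per group, given 89 µmol/kg i.p. daily in 0.2 ml 0.9% saline for 7 days, starting 24 h after s.c. implantation. Animals weighed daily. Result expressed as body-weight increase from the start of treatment, in g, mean ± SD.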

With `C[C@H](NCCc1nc(C(=O)O)cc2c3ccccc3n(Cc3ccccc3)c12)C(=O)O` the Activity [1] was 0.74 g, the Activity [2] was “Non-toxic” and the inhibition in vivo at 0.89 µmol/kg [3] was 25.6%. For the same compound, the Activity [4] was “Non-toxic”, the Activity [5] was 1.22 g and the Activity [6] was “Non-toxic”. For the same compound, the Activity [7] was “Non-toxic”, the Activity [8] was “Active” and the inhibition in vivo at 89 µmol/kg [9] was 55.2%. For the same compound, the Activity [10] was “Non-toxic”, the Activity [11] was 1.64 g and the Activity [12] was “Non-toxic”. The Activity [13] was “Non-toxic”, the IC50 [14] was 28.1 µM and the IC50 [15] was 120 µM. The Activity [16] was “Non-toxic”, the IC50 [17] was 81.8 µM and the IC50 [18] was 122 µM. The Activity [19] was “Non-toxic”, the Activity [20] was 13.3 mg/g and the inhibition in vivo at 0.0089 µmol/kg [21] was 1.5%. It also gave an IC50 [22] of 242 µM and an Activity [23] of 12.92 g.
